Laboratory results published in ChEMBL document CHEMBL1147968, “Novel lbeta-methylcarbapenems having cyclic sulfonamide moieties: synthesis and evaluation of in vitro antibacterial activity” (2007).
Converted amounts (≈) assume the structure as drawn.

What was measured:
Pasteurella multocida = assay: Antibacterial activity against Pasteurella multocida after 18 to 24 hrs by agar dilution method; type: functional
In short: (§1)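 MICs were determined by agar dilution on test agar. An overnight tryptosoy broth culture was diluted in the same broth to about 10⁶ cells/mL and spotted with an inoculating device onto agar containing serial twofold dilutions of compound. Plates were incubated at 37 °C for 18–20 h, and the MIC was the lowest concentration with no visible growth.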

Pseudomonas aeruginosa [1] = assay: Antibacterial activity against Pseudomonas aeruginosa 5455 after 18 to 24 hrs by agar dilution method; type: functional; in short: as §1
[2] = Antibacterial activity against Salmonella give after 18 to 24 hrs by agar dilution method; type: functional, Salmonella enterica subsp. enterica serovar Give; settings: Salmonella enterica; in short: as §1
Salmonella = assay: Antibacterial activity against Salmonella orion after 18 to 24 hrs by agar dilution method; type: functional; in short: as §1
Micrococcus luteus = assay: Antibacterial activity against Micrococcus luteus ATCC 9341 after 18 to 24 hrs by agar dilution method; type: functional; in short: as §1
Escherichia coli [3] = assay: Antibacterial activity against Escherichia coli TEM after 18 to 24 hrs by agar dilution method; type: functional; in short: as §1
Staphylococcus aureus [4] = assay: Antibacterial activity against Staphylococcus aureus 209P after 18 to 24 hrs by agar dilution method; type: functional; in short: as §1
Streptococcus pneumoniae = assay: Antibacterial activity against Streptococcus pneumoniae 0025 after 18 to 24 hrs by agar dilution method; type: functional; in short: as §1
Escherichia coli [5] = assay: Antibacterial activity against Escherichia coli 086 after 18 to 24 hrs by agar dilution method; type: functional; in short: as §1
Streptococcus agalactiae [6] = assay: Antibacterial activity against Streptococcus agalactiae B after 18 to 24 hrs by agar dilution method; type: functional; in short: as §1
Enterococcus faecalis = assay: Antibacterial activity against Enterococcus faecalis 2347 after 18 to 24 hrs by agar dilution method; type: functional; in short: as §1
Haemophilus influenzae = assay: Antibacterial activity against Haemophilus influenzae 1210 after 18 to 24 hrs by agar dilution method; type: functional; in short: as §1
Priestia megaterium = assay: Antibacterial activity against Bacillus megaterium after 18 to 24 hrs by agar dilution method; type: functional; in short: as §1
Trueperella pyogenes = assay: Antibacterial activity against Corynebacterium pyogenes after 18 to 24 hrs by agar dilution method; type: functional; in short: as §1
Salmonella typhi = assay: Antibacterial activity against Salmonella typhi after 18 to 24 hrs by agar dilution method; type: functional, Salmonella enterica subsp. enterica serovar Typhi; settings: Salmonella enterica
In short: (§2)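 Agar dilution on test agar with serial twofold dilutions of compound. Overnight tryptosoy broth cultures diluted in the same broth to about 10⁶ cells/mL, then applied with an inoculating device. Plates incubated at 37 °C for 18–20 h.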

Escherichia coli [7] = assay: Antibacterial activity against Escherichia coli 0114 after 18 to 24 hrs by agar dilution method; type: functional; in short: as §1
Escherichia coli [8] = assay: Antibacterial activity against Escherichia coli 1507 after 18 to 24 hrs by agar dilution method; type: functional; in short: as §1
Escherichia coli [9] = assay: Antibacterial activity against Escherichia coli V6311/65 after 18 to 24 hrs by agar dilution method; type: functional; in short: as §1
Escherichia coli [10] = assay: Antibacterial activity against Escherichia coli 0126 after 18 to 24 hrs by agar dilution method; type: functional; in short: as §1
Proteus mirabilis [11] = assay: Antibacterial activity against Proteus mirabilis 174/3 after 18 to 24 hrs by agar dilution method; type: functional; in short: as §1
Staphylococcus aureus [12] = assay: Antibacterial activity against Staphylococcus aureus 503 after 18 to 24 hrs by agar dilution method; type: functional; in short: as §1
Enterococcus durans = assay: Antibacterial activity against Streptococcus durans D after 18 to 24 hrs by agar dilution method; type: functional; in short: as §1
Serratia marcescens [13] = assay: Antibacterial activity against Serratia marcescens 370 after 18 to 24 hrs by agar dilution method; type: functional; in short: as §1
Enterobacter cloacae [14] = assay: Antibacterial activity against Enterobacter cloacae 34 after 18 to 24 hrs by agar dilution method; type: functional; in short: as §1
Streptococcus pyogenes = assay: Antibacterial activity against Streptococcus pyogenes 9889 after 18 to 24 hrs by agar dilution method; type: functional
In short: (§3)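 Agar dilution on test agar holding serial twofold dilutions of compound. Overnight tryptosoy broth cultures were diluted in the same broth to about 10⁶ cells/mL and spotted with an inoculating device. Plates were incubated at 37 °C for 18–20 h.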

Klebsiella pneumoniae [15] = assay: Antibacterial activity against Klebsiella pneumoniae 477 after 18 to 24 hrs by agar dilution method; type: functional; in short: as §1
Acinetobacter baumannii = assay: Antibacterial activity against Acinetobacter baumannii 2289 after 18 to 24 hrs by agar dilution method; type: functional; in short: as §1
Providencia rettgeri [16] = assay: Antibacterial activity against Proteus rettgeri 937 after 18 to 24 hrs by agar dilution method; type: functional; in short: as §1
Bacillus subtilis = assay: Antibacterial activity against Bacillus subtilis ATCC 6633 after 18 to 24 hrs by agar dilution method; type: functional; in short: as §1
Staphylococcus aureus [17] = assay: Antibacterial activity against Staphylococcus aureus 1218 after 18 to 24 hrs by agar dilution method; type: functional; in short: as §1
Streptococcus agalactiae [18] = assay: Antibacterial activity against Streptococcus agalactiae 32 after 18 to 24 hrs by agar dilution method; type: functional; in short: as §1
Pseudomonas aeruginosa [19] = assay: Antibacterial activity against Pseudomonas aeruginosa 110/2 after 18 to 24 hrs by agar dilution method; type: functional; in short: as §1
Burkholderia cepacia = assay: Antibacterial activity against Pseudomonas cepacia after 18 to 24 hrs by agar dilution method; type: functional; in short: as §1
Pseudomonas aeruginosa [20] = assay: Antibacterial activity against Pseudomonas aeruginosa 880/2 after 18 to 24 hrs by agar dilution method; type: functional; in short: as §1
Staphylococcus = assay: Antibacterial activity against coagulase negative Staphylococcus after 18 to 24 hrs by agar dilution method; type: functional; in short: as §3
Proteus vulgaris = assay: Antibacterial activity against Proteus vulgaris 868 after 18 to 24 hrs by agar dilution method; type: functional; in short: as §1
Providencia rettgeri [21] = assay: Antibacterial activity against Proteus rettgeri 936 after 18 to 24 hrs by agar dilution method; type: functional; in short: as §1
Enterobacter cloacae [22] = assay: Antibacterial activity against Enterobacter cloacae after 18 to 24 hrs by agar dilution method; type: functional; in short: as §1
Enterococcus faecium = assay: Antibacterial activity against Streptococcus faecium 77A after 18 to 24 hrs by agar dilution method; type: functional; in short: as §1
Citrobacter freundii = assay: Antibacterial activity against Citrobacter freundii 323 after 18 to 24 hrs by agar dilution method; type: functional; in short: as §1
Salmonella typhimurium = assay: Antibacterial activity against Salmonella Typhimurium after 18 to 24 hrs by agar dilution method; type: functional, Salmonella enterica subsp. enterica serovar Typhimurium; settings: Salmonella enterica; in short: as §1
Proteus mirabilis [23] = assay: Antibacterial activity against Proteus mirabilis 112/3 after 18 to 24 hrs by agar dilution method; type: functional; in short: as §1
Klebsiella pneumoniae [24] = assay: Antibacterial activity against Klebsiella pneumoniae 523 after 18 to 24 hrs by agar dilution method; type: functional; in short: as §1
[25] = test system: Corynebacterium diphtheriae; assay: Antibacterial activity against Corynebacterium diphtheriae after 18 to 24 hrs by agar dilution method; type: functional; in short: as §1
Pseudomonas aeruginosa [26] = assay: Antibacterial activity against Pseudomonas aeruginosa 77/2 after 18 to 24 hrs by agar dilution method; type: functional; in short: as §1
[27] = Antibacterial activity against Salmonella oranienburg after 18 to 24 hrs by agar dilution method; type: functional, Salmonella enterica subsp. enterica serovar Oranienburg; settings: Salmonella enterica; in short: as §1
Serratia marcescens [28] = assay: Antibacterial activity against Serratia marcescens 6093 after 18 to 24 hrs by agar dilution method; type: functional; in short: as §1
Staphylococcus aureus [29] = assay: Antibacterial activity against Staphylococcus aureus giorgio after 18 to 24 hrs by agar dilution method; type: functional; in short: as §1
Salmonella paratyphi = assay: Antibacterial activity against Salmonella paratyphi A after 18 to 24 hrs by agar dilution method; type: functional, Salmonella enterica subsp. enterica serovar Paratyphi A; settings: Salmonella enterica; in short: as §2
Enterobacter cloacae [30] = assay: Antibacterial activity against Enterobacter cloacae 417 after 18 to 24 hrs by agar dilution method; type: functional; in short: as §1
Serratia marcescens [31] = assay: Antibacterial activity against Serratia marcescens 3349 after 18 to 24 hrs by agar dilution method; type: functional; in short: as §1
Serratia marcescens [32] = assay: Antibacterial activity against Serratia marcescens 14273 after 18 to 24 hrs by agar dilution method; type: functional; in short: as §1
Escherichia coli [33] = assay: Antibacterial activity against Escherichia coli 04 after 18 to 24 hrs by agar dilution method; type: functional; in short: as §1
Pseudomonas aeruginosa [34] = assay: Antibacterial activity against Pseudomonas aeruginosa 9027 after 18 to 24 hrs by agar dilution method; type: functional; in short: as §1

C[C@@H](O)C1C(=O)N2C(C(=O)O)=C(S[C@@H]3CN[C@H](CN4CCCN(C)S4(=O)=O)C3)[C@H](C)C12 (some centres undefined)
MIC (Pasteurella multocida): 0.05 µg/mL (≈ 0.105 µM) | MIC (Pseudomonas aeruginosa [1]): 1.56 µg/mL (≈ 3.29 µM) | MIC [2]: 0.1 µg/mL (≈ 0.211 µM) | MIC (Salmonella): 0.1 µg/mL (≈ 0.211 µM) | MIC (Micrococcus luteus): 0.02 µg/mL (≈ 0.0421 µM) | MIC (Escherichia coli [3]): 0.01 µg/mL (≈ 0.0211 µM) | MIC (Staphylococcus aureus [4]): 0.02 µg/mL (≈ 0.0421 µM) | MIC (Streptococcus pneumoniae): 0.01 µg/mL (≈ 0.0211 µM) | MIC (Escherichia coli [5]): 0.02 µg/mL (≈ 0.0421 µM) | MIC (Streptococcus agalactiae [6]): 0.02 µg/mL (≈ 0.0421 µM) | MIC (Enterococcus faecalis): 3.12 µg/mL (≈ 6.57 µM) | MIC (Haemophilus influenzae): 3.12 µg/mL (≈ 6.57 µM) | MIC (Priestia megaterium): 0.05 µg/mL (≈ 0.105 µM) | MIC (Trueperella pyogenes): 0.01 µg/mL (≈ 0.0211 µM) | MIC (Salmonella typhi): 0.03 µg/mL (≈ 0.0632 µM) | MIC (Escherichia coli [7]): 0.02 µg/mL (≈ 0.0421 µM) | MIC (Escherichia coli [8]): 0.02 µg/mL (≈ 0.0421 µM) | MIC (Escherichia coli [9]): 0.05 µg/mL (≈ 0.105 µM) | MIC (Escherichia coli [10]): 0.02 µg/mL (≈ 0.0421 µM) | MIC (Proteus mirabilis [11]): 0.2 µg/mL (≈ 0.421 µM) | MIC (Staphylococcus aureus [12]): 0.01 µg/mL (≈ 0.0211 µM) | MIC (Enterococcus durans): 0.1 µg/mL (≈ 0.211 µM) | MIC (Serratia marcescens [13]): 0.1 µg/mL (≈ 0.211 µM) | MIC (Enterobacter cloacae [14]): 0.025 µg/mL (≈ 0.0527 µM) | MIC (Streptococcus pyogenes): < 0.01 µg/mL | MIC (Klebsiella pneumoniae [15]): 0.05 µg/mL (≈ 0.105 µM) | MIC (Acinetobacter baumannii): 3.12 µg/mL (≈ 6.57 µM) | MIC (Providencia rettgeri [16]): 0.4 µg/mL (≈ 0.843 µM) | MIC (Bacillus subtilis): 0.03 µg/mL (≈ 0.0632 µM) | MIC (Staphylococcus aureus [17]): 6.25 µg/mL (≈ 13.2 µM) | MIC (Streptococcus agalactiae [18]): < 0.01 µg/mL | MIC (Pseudomonas aeruginosa [19]): 0.8 µg/mL (≈ 1.69 µM) | MIC (Burkholderia cepacia): 0.4 µg/mL (≈ 0.843 µM) | MIC (Pseudomonas aeruginosa [20]): 0.4 µg/mL (≈ 0.843 µM) | MIC (Staphylococcus): 0.049 µg/mL (≈ 0.103 µM) | MIC (Proteus vulgaris): 0.4 µg/mL (≈ 0.843 µM) | MIC (Providencia rettgeri [21]): 0.4 µg/mL (≈ 0.843 µM) | MIC (Enterobacter cloacae [22]): 0.01 µg/mL (≈ 0.0211 µM) | MIC (Enterococcus faecium): < 0.01 µg/mL | MIC (Citrobacter freundii): 0.025 µg/mL (≈ 0.0527 µM) | MIC (Salmonella typhimurium): 0.1 µg/mL (≈ 0.211 µM) | MIC (Proteus mirabilis [23]): 0.2 µg/mL (≈ 0.421 µM) | MIC (Klebsiella pneumoniae [24]): 0.025 µg/mL (≈ 0.0527 µM) | MIC [25]: 0.01 µg/mL (≈ 0.0211 µM) | MIC (Pseudomonas aeruginosa [26]): 1.6 µg/mL (≈ 3.37 µM) | MIC [27]: 0.1 µg/mL (≈ 0.211 µM) | MIC (Serratia marcescens [28]): 0.2 µg/mL (≈ 0.421 µM) | MIC (Staphylococcus aureus [29]): 0.05 µg/mL (≈ 0.105 µM) | MIC (Salmonella paratyphi): 0.05 µg/mL (≈ 0.105 µM) | MIC (Enterobacter cloacae [30]): 0.02 µg/mL (≈ 0.0421 µM) | MIC (Serratia marcescens [31]): 0.049 µg/mL (≈ 0.103 µM) | MIC (Serratia marcescens [32]): 0.4 µg/mL (≈ 0.843 µM) | MIC (Escherichia coli [33]): 0.025 µg/mL (≈ 0.0527 µM) | MIC (Pseudomonas aeruginosa [34]): 1.6 µg/mL (≈ 3.37 µM)
